Reference: ChEMBL document CHEMBL1142420, “Synthesis and DNA-cleaving activity of lactenediynes conjugated with DNA-complexing moieties” (2008)

Tests used:
Format in all cases: functional
BT-549 = test: Cytotoxicity against human BT549 cells after 48 hrs by SRB assay; conditions: BT-549, 48 h
Procedure, shortened: (§1)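 Run at NCI: cell lines exposed 48 h to a range of concentrations, with untreated controls under identical conditions. Growth measured by sulforhodamine B staining with colorimetric read-out. Percent growth computed from test, time-zero and control absorbances. GI50, TGI and LC50 read from PG versus log10 molar concentration as the concentrations giving PG = 50, 0 and -50.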

786-0 = test: Cytotoxicity against human 786-0 cells after 48 hrs by SRB assay; conditions: 786-0, 48 h; procedure, shortened: as §1
NCI-H322M = test: Cytotoxicity against human NCI-H322M cells after 48 hrs by SRB assay; procedure, shortened: as §1
NCI/ADR-RES = test: Cytotoxicity against human NCI/ADR-RES cells after 48 hrs by SRB assay; procedure, shortened: as §1
SK-MEL-2 = test: Cytotoxicity against human SK-MEL-2 cells after 48 hrs by SRB assay; conditions: SK-MEL-2, 48 h; procedure, shortened: as §1
SNB-19 = test: Cytotoxicity against human SNB19 cells after 48 hrs by SRB assay; conditions: SNB-19, 48 h
Procedure, shortened: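 Run at NCI: cells exposed 48 h to a range of concentrations, with untreated controls under identical conditions. Growth measured by sulforhodamine B staining with colorimetric read-out. Percent growth (PG) calculated from absorbance at 48 h with drug, at time zero, and at 48 h without drug. Log molar concentration plotted against PG; GI50 at PG = 50, TGI at PG = 0, LC50 at PG = −50.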

NCI-H226 = test: Cytotoxicity against human NCI-H226 cells after 48 hrs by SRB assay; conditions: NCI-H226, 48 h; procedure, shortened: as §1
KM12 = test: Cytotoxicity against human KM12 cells after 48 hrs by SRB assay; conditions: KM12, 48 h; procedure, shortened: as §1
NCI-H460 = test: Cytotoxicity against human NCI-H460 cells after 48 hrs by SRB assay; conditions: NCI-H460, 48 h; procedure, shortened: as §1
HT-29 = test: Cytotoxicity against human HT29 cells after 48 hrs by SRB assay; conditions: HT-29, 48 h; procedure, shortened: as §1
COLO 205 = test: Cytotoxicity against human COLO205 cells after 48 hrs by SRB assay; conditions: COLO 205, 48 h; procedure, shortened: as §1
MDA-MB-435 = test: Cytotoxicity against human MDA-MB-435 cells after 48 hrs by SRB assay; conditions: MDA-MB-435, 48 h; procedure, shortened: as §1
HCT-116 = test: Cytotoxicity against human HCT116 cells after 48 hrs by SRB assay; conditions: HCT-116, 48 h; procedure, shortened: as §1
OVCAR-8 = test: Cytotoxicity against human OVCAR8 cells after 48 hrs by SRB assay; conditions: OVCAR-8, 48 h; procedure, shortened: as §1
UACC-257 = test: Cytotoxicity against human UACC257 cells after 48 hrs by SRB assay; conditions: UACC-257, 48 h; procedure, shortened: as §1
MOLT-4 = test: Cytotoxicity against human MOLT4 cells after 48 hrs by SRB assay; conditions: MOLT-4, 48 h; procedure, shortened: as §1
HCC 2998 = test: Cytotoxicity against human HCC2998 cells after 48 hrs by SRB assay; conditions: HCC 2998, 48 h; procedure, shortened: as §1
SK-MEL-28 = test: Cytotoxicity against human SK-MEL-28 cells after 48 hrs by SRB assay; conditions: SK-MEL-28, 48 h; procedure, shortened: as §1
MDA-N = test: Cytotoxicity against human MDA-N cells after 48 hrs by SRB assay; procedure, shortened: as §1
SF-539 = test: Cytotoxicity against human SF539 cells after 48 hrs by SRB assay; conditions: SF-539, 48 h; procedure, shortened: as §1
[1] = read-out: Log LC50 (the source's name) (converted)

In the case of `CC(=O)O[C@@H]1C#C/C=C\C#CC[C@H]2C(=O)N(C(=O)OC(C)(C)C)[C@H]12`, the GI50 (BT-549) is reported as 24.5 µM, the CC50 (BT-549; [1]) is reported as > 100 µM and the TGI (BT-549; read-out: Log TGI (converted)) is reported as > 100 µM. The GI50 (786-0) was 11.5 µM, the CC50 (786-0; [1]) was > 100 µM and the TGI (786-0; read-out: Log TGI (converted)) was 69.2 µM. The GI50 (NCI-H322M) was > 100 µM, the CC50 (NCI-H322M; [1]) was > 100 µM and the TGI (NCI-H322M; read-out: Log TGI (converted)) was > 100 µM. For the same compound, the GI50 (NCI/ADR-RES) was 28.8 µM, the CC50 (NCI/ADR-RES; [1]) was > 100 µM and the TGI (NCI/ADR-RES; read-out: Log TGI (converted)) was > 100 µM. The GI50 (SK-MEL-2) was 47.9 µM, the CC50 (SK-MEL-2; [1]) was > 100 µM and the TGI (SK-MEL-2; read-out: Log TGI (converted)) was > 100 µM. For the same compound, the CC50 (SNB-19; [1]) was > 100 µM, the TGI (SNB-19; read-out: Log TGI (converted)) was > 100 µM and the GI50 (NCI-H226) was 39.8 µM. For the same compound, the GI50 (KM12) was > 100 µM, the CC50 (KM12; [1]) was > 100 µM and the TGI (KM12; read-out: Log TGI (converted)) was > 100 µM. For the same compound, the GI50 (NCI-H460) was 0.0933 µM, the CC50 (NCI-H460; [1]) was > 100 µM and the TGI (NCI-H460; read-out: Log TGI (converted)) was > 100 µM. The GI50 (HT-29) was > 100 µM, the CC50 (HT-29; [1]) was > 100 µM and the TGI (HT-29; read-out: Log TGI (converted)) was > 100 µM. For the same compound, the GI50 (COLO 205) was 39.8 µM, the CC50 (COLO 205; [1]) was > 100 µM and the TGI (COLO 205; read-out: Log TGI (converted)) was > 100 µM. The GI50 (MDA-MB-435) was > 100 µM, the CC50 (MDA-MB-435; [1]) was > 100 µM and the TGI (MDA-MB-435; read-out: Log TGI (converted)) was > 100 µM. The GI50 (HCT-116) was 25.7 µM, the CC50 (HCT-116; [1]) was > 100 µM and the TGI (HCT-116; read-out: Log TGI (converted)) was > 100 µM. For the same compound, the GI50 (OVCAR-8) was 14.5 µM, the CC50 (OVCAR-8; [1]) was > 100 µM and the TGI (OVCAR-8; read-out: Log TGI (converted)) was 89.1 µM. The CC50 (UACC-257; [1]) was > 100 µM, the TGI (UACC-257; read-out: Log TGI (converted)) was > 100 µM and the GI50 (UACC-257; read-out: pGI50 (converted)) was 18.2 µM. For the same compound, the GI50 (MOLT-4) was 0.407 µM, the CC50 (MOLT-4; [1]) was > 100 µM and the TGI (MOLT-4; read-out: Log TGI (converted)) was > 100 µM. The GI50 (HCC 2998) was 34.7 µM, the CC50 (HCC 2998; [1]) was > 100 µM and the TGI (HCC 2998; read-out: Log TGI (converted)) was > 100 µM. The GI50 (SK-MEL-28) was 87.1 µM, the CC50 (SK-MEL-28; [1]) was > 100 µM and the TGI (SK-MEL-28; read-out: Log TGI (converted)) was > 100 µM. The GI50 (MDA-N) was 87.1 µM, the CC50 (MDA-N; [1]) was > 100 µM and the TGI (MDA-N; read-out: Log TGI (converted)) was > 100 µM. It also gave a GI50 (SF-539) of 0.724 µM, a CC50 (SF-539; [1]) of 25.7 µM and a TGI (SF-539; read-out: Log TGI (converted)) of 5.37 µM.
